The source made the active and inactive calls.
Columns and labels:
Neprilysin [1] = target: T1, Neprilysin (Rattus norvegicus, UniProt P07861); assay: Inhibition of enkephalinase activity in synaptic membranes prepared from rat striatum; type: cell membranes
T1 sequence (P07861 whole entry): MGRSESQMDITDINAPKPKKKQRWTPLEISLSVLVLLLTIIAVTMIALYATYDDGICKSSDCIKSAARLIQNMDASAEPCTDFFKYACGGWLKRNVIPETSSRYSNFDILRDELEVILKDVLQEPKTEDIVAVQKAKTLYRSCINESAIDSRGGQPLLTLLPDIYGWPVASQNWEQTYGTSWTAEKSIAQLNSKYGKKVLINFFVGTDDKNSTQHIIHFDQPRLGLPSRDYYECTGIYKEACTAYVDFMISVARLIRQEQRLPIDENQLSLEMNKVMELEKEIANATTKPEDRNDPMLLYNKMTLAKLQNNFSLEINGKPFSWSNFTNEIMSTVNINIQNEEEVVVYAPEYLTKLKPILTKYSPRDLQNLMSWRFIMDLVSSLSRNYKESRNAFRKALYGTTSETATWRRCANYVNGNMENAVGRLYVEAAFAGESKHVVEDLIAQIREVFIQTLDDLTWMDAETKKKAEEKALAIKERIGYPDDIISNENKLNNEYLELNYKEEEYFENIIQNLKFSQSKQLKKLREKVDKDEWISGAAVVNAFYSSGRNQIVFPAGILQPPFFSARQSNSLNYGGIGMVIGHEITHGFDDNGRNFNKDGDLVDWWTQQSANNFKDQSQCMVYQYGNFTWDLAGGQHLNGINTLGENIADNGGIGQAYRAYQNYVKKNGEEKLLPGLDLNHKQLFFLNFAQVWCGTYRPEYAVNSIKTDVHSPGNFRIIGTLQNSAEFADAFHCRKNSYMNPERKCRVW

Mus musculus [2] = assay: Tail-flick latency observed in CF-1 mice after the administration (30 mg/kg) followed by icv administration of DAEM ([D-Ala2,Met5]enkephalin); type: functional
Method in brief: (§1)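 Male CF-1 mice (20–22 g) given test agent or vehicle sc, followed immediately by icv DAEM (1 μg) or vehicle. Tail-flick latency measured 30 min later, cutoff 10 s, n = 10.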

Mus musculus [3] = assay: Hot-plate jump-latency activity in mouse 15 minutes after subcutaneous administration; type: functional; conditions: sc, 0.25 h, read-out: MED
Method in brief: (§2)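 Male CF1 mice (18–23 g) dosed icv or sc; 15 min later placed singly on a copper hot plate held at 55 °C. Latency to jump recorded, cutoff 240 s. MED = minimum effective dose. ED200 = dose doubling jump latency.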

Neprilysin [4] = target: T2, Neprilysin (Oryctolagus cuniculus, UniProt P08049); assay: (§3) Inhibition of enkephalinase activity in membranes prepared from rabbit
T2 sequence (P08049 whole entry): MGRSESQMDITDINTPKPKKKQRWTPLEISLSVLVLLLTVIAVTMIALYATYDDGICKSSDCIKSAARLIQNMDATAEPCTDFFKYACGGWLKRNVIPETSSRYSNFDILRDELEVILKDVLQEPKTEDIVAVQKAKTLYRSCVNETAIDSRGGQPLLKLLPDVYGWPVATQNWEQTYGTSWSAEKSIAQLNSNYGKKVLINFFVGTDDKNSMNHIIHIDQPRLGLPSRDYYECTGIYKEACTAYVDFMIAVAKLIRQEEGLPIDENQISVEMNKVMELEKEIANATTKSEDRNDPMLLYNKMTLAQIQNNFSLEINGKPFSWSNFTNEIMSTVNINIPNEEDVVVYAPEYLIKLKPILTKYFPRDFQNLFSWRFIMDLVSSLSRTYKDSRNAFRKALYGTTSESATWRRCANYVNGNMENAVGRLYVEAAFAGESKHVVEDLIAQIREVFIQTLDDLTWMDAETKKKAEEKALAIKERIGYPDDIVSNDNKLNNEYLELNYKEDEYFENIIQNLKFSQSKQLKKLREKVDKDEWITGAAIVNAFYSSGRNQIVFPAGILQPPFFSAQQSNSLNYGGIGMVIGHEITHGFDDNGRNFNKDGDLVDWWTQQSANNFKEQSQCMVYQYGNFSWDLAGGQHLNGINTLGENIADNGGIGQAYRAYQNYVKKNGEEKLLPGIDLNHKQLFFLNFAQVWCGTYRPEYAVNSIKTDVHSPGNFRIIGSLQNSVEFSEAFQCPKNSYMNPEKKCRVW

Mus musculus [5] = assay: Doubling of hotplate jump-latency activity in mouse after intra cerebro ventricular administration of the compound; type: functional; method in brief: as §2
Mus musculus [6] = assay: Tail-flick latency observed in CF-1 mice after the administration (30 mg/kg) followed by icv administration of DAEM ([D-Ala2,Met5]enkephalin); IA is Inactive; type: functional, organism-based; method in brief: as §1
Neprilysin [7] = target: T2, Neprilysin; assay: as §3; remark: listed apart in the source
Method in brief: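 Rabbit protease 24.11 (15 ng protein) incubated 10 min at 37 °C with [Tyr-3H]Leu-enkephalin plus unlabeled Leu-enkephalin (1 μM final) in 50 mM Tris-HCl, pH 6.5. Stopped with TFA. Tyr-Gly-Gly product separated from substrate by C4 reverse-phase HPLC (isocratic, 0.09% TFA/acetonitrile). Fractions counted by scintillation.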

IC50 (Neprilysin [1]) | SMILES | further results
9 nM | O=C(O)CCC(=O)NC(Cc1ccccc1)CC(Cc1ccccc1)C(=O)O (stereo not given) | 
90 nM | O=C(O)c1cccc(NC(=O)[C@@H](Cc2ccccc2)C[C@H](Cc2ccccc2)C(=O)O)c1 | 
5 nM | O=C(O)C(CCc1ccccc1)NC(=O)[C@H](Cc1ccccc1)C[C@@H](Cc1ccccc1)C(=O)O (stereo not given in full) | 
4 nM | O=C(O)C(CSCc1ccccc1)NC(=O)[C@H](Cc1ccccc1)C[C@@H](Cc1ccccc1)C(=O)O (stereo not given in full) | 
4 nM | O=C(O)CNC(=O)[C@H](Cc1ccccc1)C[C@@H](Cc1ccccc1)C(=O)O | 
25 nM | O=C(O)Cc1ccccc1NC(=O)[C@H](Cc1ccccc1)C[C@@H](Cc1ccccc1)C(=O)O | 
38 nM | O=C(O)c1cc(NC(=O)[C@H](Cc2ccccc2)C[C@@H](Cc2ccccc2)C(=O)O)ccc1O | 
 | CC1(C)O[C@@H]2O[C@@H](COC(=O)CCNC(=O)[C@H](Cc3ccccc3)C[C@@H](Cc3ccccc3)C(=O)[O-])[C@H]3OC(C)(C)O[C@H]3[C@@H]2O1.[Na+] | Reaction time (Mus musculus [2]): 8.1 s; minimal effective dose (Mus musculus [3]): > 30 mg/kg
1000 nM | O=C(O)c1ccccc1NC(=O)C(Cc1ccccc1)CC(Cc1ccccc1)C(=O)O (stereo not given) | 
 | O=C(O)CCCNC(=O)C(Cc1ccccc1)CC(Cc1ccccc1)C(=O)O (stereo not given) | IC50 (Neprilysin [4]): 57 nM
1000 nM | O=C(O)CCNC(=O)C(CCc1ccccc1)CC(CCc1ccccc1)C(=O)O (stereo not given) | 
18 nM | O=C(O)CCNC(=O)C(Cc1ccccc1)CC(Cc1ccccc1)C(=O)O (stereo not given) | 
40 nM | CC(C)CC(NC(=O)[C@H](Cc1ccccc1)C[C@@H](Cc1ccccc1)C(=O)O)C(=O)O (stereo not given in full) | 
74 nM | O=C(O)C(Cc1c[nH]c2ccccc12)NC(=O)[C@H](Cc1ccccc1)C[C@@H](Cc1ccccc1)C(=O)O (stereo not given in full) | 
 | CC1(C)O[C@H]2[C@H](COC(=O)CCNC(=O)[C@H](Cc3ccccc3)C[C@@H](Cc3ccccc3)C(=O)O)OC(=O)[C@H]2O1 | Reaction time (Mus musculus [2]): 9.8 s; minimal effective dose (Mus musculus [3]): > 30 mg/kg
6 nM | O=C(O)C(COCc1ccccc1)NC(=O)[C@H](Cc1ccccc1)C[C@@H](Cc1ccccc1)C(=O)O (stereo not given in full) | 
 | O=C(O)CCC(=O)NC(Cc1ccccc1)C[C@@H](Cc1ccccc1)C(=O)O (stereo not given in full) | IC50 (Neprilysin [4]): 2 nM
1000 nM | O=C(O)CCNC(=O)C(CC1CCCCC1)CC(CC1CCCCC1)C(=O)O (stereo not given) | 
> 1000 nM | O=C(O)CCNC(=O)[C@@H](Cc1ccccc1)C[C@H](Cc1ccccc1)C(=O)O | 
> 1000 nM | N#CCCNC(=O)C(Cc1ccccc1)CC(Cc1ccccc1)C(=O)O (stereo not given) | 
> 1000 nM | CCOC(=O)C(Cc1ccccc1)CC(Cc1ccccc1)C(=O)NCCC(=O)O (stereo not given) | ED200 (Mus musculus [5]): 16 µg; minimal effective dose (Mus musculus [3]): > 100 mg/kg; Reaction time (Mus musculus [6]): inactive
1000 nM | O=C(O)C(Cc1ccccc1)CC(Cc1ccccc1)C(=O)NCCCO (stereo not given) | 
800 nM | O=C(O)c1ccc(NC(=O)[C@@H](Cc2ccccc2)C[C@H](Cc2ccccc2)C(=O)O)cc1 | 
 | O=C(O)CCNC(=O)[C@H](Cc1ccccc1)C[C@@H](Cc1ccccc1)C(=O)OC1OC(=O)c2ccccc21 (stereo not given in full) | minimal effective dose (Mus musculus [3]): 30 mg/kg
29 nM | O=C(O)C(Cc1ccccc1)NC(=O)[C@H](Cc1ccccc1)C[C@@H](Cc1ccccc1)C(=O)O (stereo not given in full) | 
 | O=C(O)CCCC(=O)NC(Cc1ccccc1)CC(Cc1ccccc1)C(=O)O (stereo not given) | IC50 (Neprilysin [4]): 12 nM
 | O=C(O)CC(=O)NC(Cc1ccccc1)CC(Cc1ccccc1)C(=O)O (stereo not given) | IC50 (Neprilysin [4]): 62 nM
 | O=C(O)CCCNC(=O)[C@H](Cc1ccccc1)C[C@@H](Cc1ccccc1)C(=O)O | IC50 (Neprilysin [7]): 1.4 nM

SMILES | IC50 (Neprilysin [1]) | further results
CC(C)C[C@H](NP(=O)(O)O[C@@H]1O[C@@H](C)[C@H](O)[C@@H](O)[C@H]1O)C(=O)N[C@@H](Cc1c[nH]c2ccccc12)C(=O)O [PHOSPHORAMIDON] | 0.6 nM | IC50 (Neprilysin [4]): 0.4 nM

Source: ChEMBL document CHEMBL1124374, “Enkephalinase inhibitors. 1. 2,4-Dibenzylglutaric acid derivatives” (J Med Chem, 1989)
